What was measured:
Type in all cases: functional
SF-268 = test: Growth inhibition of human SF268 cells assessed as cell growth at 10 '-5 M after 48 hrs by sulforhodamine B assay; conditions: SF-268, 48 h, read-out: Activity
HOP-92 [1] = test: Growth inhibition of human HOP92 cells assessed as cell growth at 10 '-5 M after 48 hrs by sulforhodamine B assay; conditions: HOP-92, 48 h, read-out: Activity
IGROV-1 [2] = test: Growth inhibition of human IGROV1 cells assessed as cell growth at 10 '-6 M after 48 hrs by sulforhodamine B assay; conditions: IGROV-1, 48 h, read-out: Activity
M14 = test: Growth inhibition of human M14 cells assessed as growth inhibition at 10 uM after 48 hrs by sulforhodamine B assay; conditions: M14, 48 h, read-out: GI
SF-295 [3] = test: Growth inhibition of human SF295 cells assessed as growth inhibition at 10 uM after 48 hrs by sulforhodamine B assay; conditions: SF-295, 48 h, read-out: GI
NCI-H522 = test: Growth inhibition of human NCI-H522 cells assessed as growth inhibition at 10 uM after 48 hrs by sulforhodamine B assay; conditions: NCI-H522, 48 h, read-out: GI
HOP-92 [4] = test: Growth inhibition of human HOP92 cells assessed as growth inhibition at 10 uM after 48 hrs by sulforhodamine B assay; conditions: HOP-92, 48 h, read-out: GI
[5] = Growth inhibition of human EKVX cells assessed as growth inhibition at 10 uM after 48 hrs by sulforhodamine B assay; conditions: read-out: GI
CCRF-CEM = test: Growth inhibition of human CCRF-CEM cells assessed as growth inhibition at 10 uM after 48 hrs by sulforhodamine B assay; conditions: read-out: GI
How it was run: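 NCI-60 primary single-dose screen at 10^-5 M, 48 h continuous exposure. Adherent cells were fixed with cold TCA (10% final) and suspension cells with 16% final TCA, then stained with 0.4% SRB in 1% acetic acid. Bound dye was solubilized in 10 mM Tris base and read at 515 nm. Output is growth percent relative to untreated controls, and GI% is 100 minus growth percent.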

MCF7 = test: Growth inhibition of human MCF7 cells assessed as cell growth at 10 '-4 M after 48 hrs by sulforhodamine B assay; conditions: MCF7, 48 h, read-out: Activity
SN12C = test: Growth inhibition of human SN12C cells assessed as cell growth at 10 '-4 M after 48 hrs by sulforhodamine B assay; conditions: read-out: Activity
SW-620 [6] = test: Growth inhibition of human SW620 cells assessed as cell growth at 10 '-6 M after 48 hrs by sulforhodamine B assay; conditions: SW-620, 48 h, read-out: Activity
NCI-H460 = test: Growth inhibition of human NCI-H460 cells assessed as cell growth at 10 '-6 M after 48 hrs by sulforhodamine B assay; conditions: NCI-H460, 48 h, read-out: Activity
HL-60(TB) = test: Growth inhibition of human HL-60(TB) cells assessed as cell growth at 10 '-6 M after 48 hrs by sulforhodamine B assay; conditions: HL-60, 48 h, read-out: Activity
How it was run: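 Five-dose NCI protocol with final concentrations of 0.01–100 µM and drug diluted from a DMSO stock (400× the top concentration) in medium with gentamicin. Cells were pre-incubated 24 h, then exposed 48 h at 37 °C. Suspension cells were fixed with 16% final TCA, SRB-stained and read at 515 nm. Percentage growth at each level was [(Ti−Tz)/(C−Tz)]×100, or [(Ti−Tz)/Tz]×100 when Ti < Tz.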

SK-MEL-2 [7] = test: Growth inhibition of human SK-MEL-2 cells assessed as cell growth at 10 '-7 M after 48 hrs by sulforhodamine B assay; conditions: SK-MEL-2, 48 h, read-out: Activity
HT-29 = test: Growth inhibition of human HT-29 cells assessed as cell growth at 10 '-7 M after 48 hrs by sulforhodamine B assay; conditions: HT-29, 48 h, read-out: Activity
IGROV-1 [8] = test: Growth inhibition of human IGROV1 cells assessed as cell growth at 10 '-4 M after 48 hrs by sulforhodamine B assay; conditions: IGROV-1, 48 h, read-out: Activity
SF-295 [9] = test: Growth inhibition of human SF295 cells assessed as cell growth at 10 '-4 M after 48 hrs by sulforhodamine B assay; conditions: SF-295, 48 h, read-out: Activity
SW-620 [10] = test: Growth inhibition of human SW620 cells assessed as cell growth at 10 '-4 M after 48 hrs by sulforhodamine B assay; conditions: SW-620, 48 h, read-out: Activity
BT-549 = test: Growth inhibition of human BT549 cells after 48 hrs by sulforhodamine B assay; conditions: BT-549, 48 h
How it was run: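 NCI 60-cell-line five-dose screen at 0.01, 0.1, 1, 10 and 100 µM final. Cells were plated at 5,000–40,000/well and grown 24 h at 37 °C, 5% CO2, then exposed to drug continuously for 48 h. Adherent cells were fixed with cold TCA (10% final) and stained with SRB; absorbance read at 515 nm. GI50 is the concentration where [(Ti-Tz)/(C-Tz)]×100 = 50, with Tz plates fixed at drug addition.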

MDA-MB-231 = test: Growth inhibition of human MDA-MB-231 cells after 48 hrs by sulforhodamine B assay; conditions: MDA-MB-231, 48 h
How it was run: (§1)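 NCI 60-cell-line five-dose screen. Cells were plated at 5,000–40,000/well by doubling time and grown 24 h at 37 °C, 5% CO2. Time-zero plates were TCA-fixed. Drug from DMSO stock was tested at 0.01, 0.1, 1, 10 and 100 µM final for 48 h continuous exposure. Read-out was SRB at 515 nm. GI50 is the concentration giving 50% reduction in net protein increase versus untreated control.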

UO-31 = test: Growth inhibition of human UO31 cells after 48 hrs by sulforhodamine B assay; conditions: UO-31, 48 h
SR = test: Growth inhibition of human SR cells assessed as cell growth at 10 '-4 M after 48 hrs by sulforhodamine B assay; conditions: read-out: Activity
OVCAR-3 [11] = test: Growth inhibition of human OVCAR3 cells after 48 hrs by sulforhodamine B assay; conditions: OVCAR-3, 48 h, read-out: LD50 (the source's name)
SK-MEL-2 [12] = test: Growth inhibition of human SK-MEL-2 cells after 48 hrs by sulforhodamine B assay; conditions: SK-MEL-2, 48 h
LOX IMVI = test: Growth inhibition of human LOXIMVI cells after 48 hrs by sulforhodamine B assay; how it was run: as §1
MDA-MB-468 = test: Growth inhibition of human MDA-MB-468 cells assessed as growth inhibition at 10 uM after 48 hrs by sulforhodamine B assay; conditions: MDA-MB-468, 48 h, read-out: GI
OVCAR-3 [13] = test: Growth inhibition of human OVCAR3 cells assessed as cell growth at 10 '-8 M after 48 hrs by sulforhodamine B assay; conditions: OVCAR-3, 48 h, read-out: Activity
[14] = read-out: LD50 (the source's name)

## Cc1cc(=O)oc2cc(OCCn3c(C)nn(-c4ccc(Cl)cc4)c3=O)ccc12
SF-268
  growth at 10 µM: 52%
HOP-92 [1]
  growth at 10 µM: 55%
IGROV-1 [2]
  growth at 1 µM: 93%
M14
  inhibition of growth at 10 µM: 85.3%
SF-295 [3]
  inhibition of growth at 10 µM: 86%
NCI-H522
  inhibition of growth at 10 µM: 82.8%
HOP-92 [4]
  inhibition of growth at 10 µM: 52.6%
[5]
  inhibition of growth at 10 µM: 41.3%
CCRF-CEM
  inhibition of growth at 10 µM: 86.6%
MCF7
  growth at 100 µM: 21%
SN12C
  growth at 100 µM: 37%
SW-620 [6]
  growth at 1 µM: 68%
NCI-H460
  growth at 1 µM: 83%
HL-60(TB)
  growth at 1 µM: 91%
SK-MEL-2 [7]
  growth at 0.1 µM: 107%
HT-29
  growth at 0.1 µM: 106%
IGROV-1 [8]
  growth at 100 µM: 41%
SF-295 [9]
  growth at 100 µM: 16%
SW-620 [10]
  growth at 100 µM: 25%
BT-549
  GI50: 1650 nM
  TGI: 9.94 µM
BT-549; [14]
  CC50: > 1000 nM
MDA-MB-231
  GI50: 4.53 µM
  TGI: > 1000 nM
MDA-MB-231; [14]
  CC50: > 1000 nM
UO-31
  GI50: 1270 nM
  TGI: > 1000 nM
UO-31; [14]
  CC50: > 1000 nM
SR
  growth at 100 µM: -13%
OVCAR-3 [11]
  CC50: > 1000 nM
SK-MEL-2 [12]
  GI50: 1820 nM
  TGI: > 1000 nM
SK-MEL-2 [12]; [14]
  CC50: > 1000 nM
LOX IMVI
  GI50: 4.83 µM
  TGI: > 1000 nM
LOX IMVI; [14]
  CC50: > 1000 nM
MDA-MB-468
  inhibition of growth at 10 µM: 83.9%
OVCAR-3 [13]
  growth at 0.01 µM: 111%

Source: ChEMBL document CHEMBL2346664, “Synthesis, characterization and in vitro anticancer evaluation of novel 1,2,4-triazolin-3-one derivatives” (2013)
